A short description of this series: Toxicity liver stage against HepG2, at 10uM. Type of series: cell-based. Also on record: test concentration 10 uM, cell line HepG2-A16-CD81EGFP. The following applies: human, HepG2-A16-CD81EGFP cells; read-out: INHIBITION
A digest of the protocol:
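Uninfected HepG2-A16-CD81EGFP cells, 3 × 10^3 per well, 1536-well, plated on prespotted compound at 10 μM final, parasite-free screening media added to match infected plates; puromycin 10 μM positive, DMSO 0.5% negative; run in parallel with 48 h PbLuc assay at 37 °C, 5% CO2; viability by CellTiter-Glo luminescence, normalized to controls.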
For the molecule `CCOCc1cncc2c1CCN(S(=O)(=O)c1ccccc1)C2`, the cytotoxicity at 10 µM was determined as 14.6%.

As to `CN1Cc2c(C(=O)N3CCOCC3)ncn2-c2ccccc2S1(=O)=O`, the cytotoxicity at 10 µM is -1.58%.

In the case of `CCN1CCCC(O)(CNCc2ccncc2)C1` (stereo unspecified), the cytotoxicity at 10 µM is -2.93%.

For the molecule `CCOC(=O)c1cc(C(C)(O)CCC=C(C)C)on1` (stereo unspecified), the cytotoxicity at 10 µM was determined as 2.3%.

Regarding `Cc1csc(Nc2cc(C3CN(C(C)C)C3)nc(C)n2)n1`, the cytotoxicity at 10 µM was -7.56%.

Regarding `CS(=O)(=O)N1CCCC(Cc2cnc(Br)cn2)CC1` (stereo unspecified), the cytotoxicity at 10 µM was -2.46%.

On to `Cc1cc(C)nc(N2CCC(c3noc(C)n3)CC2)n1`, for which the cytotoxicity at 10 µM was -9.08%.

With `CC(=O)Nc1nc(C2CN(C(=O)C3CCC3)C2)cs1`, the cytotoxicity at 10 µM is -21.9%.

As to `CCC(=O)N1CCC2(CC1)CNC(=O)c1cc(C)ccc1O2`, the cytotoxicity at 10 µM was -20%.

For the molecule `Cc1nc(Nc2ncccn2)cc(C2CN(C(=O)c3cccnc3)C2)n1`, the cytotoxicity at 10 µM was 4.42%.

As to `O=C(c1cccs1)N1CCc2c(nc(N3CCCCC3)[nH]c2=O)C1`, the cytotoxicity at 10 µM is -14.5%.

With `Cn1cc(C2CCCN2C(=O)c2cnc(-c3cccs3)s2)cn1` (stereo unspecified), the cytotoxicity at 10 µM is 4.99%.

Consider `COc1cc(CNC(C)c2nnc3n2CCC3)cc(OC)c1` (stereo unspecified), for which the cytotoxicity at 10 µM is -41.7%.

As for `CCOCCCNC(=O)c1cccn1Cc1cccnc1`, the cytotoxicity at 10 µM is -43.8%.

With `Cc1cc(CN(CCO)Cc2cc(Br)ccc2F)no1`, the cytotoxicity at 10 µM is 3.46%.

For the molecule `Cc1nc(NC(=O)NCc2cccnc2NCCN(C)C)sc1C`, the cytotoxicity at 10 µM was 4.51%.

`CCC(C)c1csc(NC(=O)c2sc(-c3nnc[nH]3)nc2C)n1` (stereo unspecified): the cytotoxicity at 10 µM is -35.5%.

Take `Cc1noc(CCCC(=O)N2CSCC2C(=O)NCC2CC2)n1` (stereo unspecified): the cytotoxicity at 10 µM is -44.9%.

As to `FC(F)(F)c1cc(C2CCCN(Cc3ccncc3)C2)n[nH]1` (stereo unspecified), the cytotoxicity at 10 µM is -52.8%.

On to `CCN1CCN(C(=O)c2csnn2)c2ccccc21`, for which the cytotoxicity at 10 µM was -1.46%.

As for `CC(C)N(C)S(=O)(=O)N(Cc1cccs1)CC1CCCO1` (stereo unspecified), the cytotoxicity at 10 µM was -53.7%.

In the case of `CC(=O)N1CCC(NC(=O)c2cc(Cl)ccc2-n2cnnn2)CC1`, the cytotoxicity at 10 µM came to 8.72%.

With `CCN(CC)c1ccc(CNC(=O)c2cnccn2)cn1`, the cytotoxicity at 10 µM was -104%.

Take `CN(CC(=O)N(C)C1CCN(CC2CCOC2)CC1)c1ccccc1` (stereo unspecified): the cytotoxicity at 10 µM is -9.45%.

`NC(=O)Cn1cc(NC(=O)NCC2CCN(c3ccccc3)C2)cn1` (stereo unspecified): the cytotoxicity at 10 µM was found to be 1.95%.

With `CCCNC(=O)Nc1ccn(CCCOC)n1`, the cytotoxicity at 10 µM is -2.11%.

Take `Cc1nnc(NC(=O)NC(C)C(=O)NC2CCCC2)s1` (stereo unspecified): the cytotoxicity at 10 µM is -0.334%.

For the molecule `CCn1c(CN(C)Cc2cnc(C)s2)nc2c(F)cccc21`, the cytotoxicity at 10 µM is -42%.

Turning to `N#Cc1cc(F)c(NCCc2ccc(S(N)(=O)=O)cc2)c(F)c1`, the cytotoxicity at 10 µM is -53.9%.

For the molecule `CC(NC(=O)Cn1cccnc1=O)c1ccc(C(F)(F)F)cc1` (stereo unspecified), the cytotoxicity at 10 µM was 8.2%.

`COc1cccc(CNC(CN2CCN(C)CC2)c2ccccc2)c1` (stereo unspecified): the cytotoxicity at 10 µM is 12.5%.

On to `Cc1ccc(CC(=O)N2CCOC(c3nc(C)n[nH]3)C2)cn1` (stereo unspecified), for which the cytotoxicity at 10 µM was -3.28%.

`CC[C@H]1COCCN1C(=O)c1cnc(N2CCN(C)CC2)nc1C`: the cytotoxicity at 10 µM was -12.4%.

Regarding `CC(=O)c1cccc(-c2nc3c([nH]2)CCNC3)c1F`, the cytotoxicity at 10 µM is -50.5%.

In the case of `CCC(NC(=O)CCCN1CCCCC1)c1cn2cccnc2n1` (stereo unspecified), the cytotoxicity at 10 µM amounted to 8.09%.

Regarding `COc1ncccc1CN1CC[C@@]2(O)CCN(C(=O)C3CCC3)C[C@H]2C1`, the cytotoxicity at 10 µM was determined as 9.31%.

For the molecule `CN(C)C[C@H]1C[C@H](CO)CN(C(=O)c2cc(S(N)(=O)=O)ccc2F)C1`, the cytotoxicity at 10 µM turned out to be 11.9%.

For the molecule `Cc1ncc(C(=O)N2CC[C@@]3(O)CCN(C(=O)N(C)C)C[C@H]3C2)cn1`, the cytotoxicity at 10 µM was -46.3%.

`COCC(=O)NCC1CCCN(Cc2cc3ccccc3[nH]2)C1` (stereo unspecified): the cytotoxicity at 10 µM came to 7.32%.

`CN(CCC1CCOCC1)[C@@H]1c2ccccc2C2(CCNCC2)[C@H]1O`: the cytotoxicity at 10 µM was -3.23%.

With `c1nc2c(c(NC3COC4(CCCC4)C3)n1)CCNCC2` (stereo unspecified), the cytotoxicity at 10 µM came to 0.383%.

Consider `CC(C)N1CCN(C(=O)c2csc3nc(-c4ccc(Cl)cc4)cn23)CC1`, for which the cytotoxicity at 10 µM is 1.98%.

For `CC(C)NCc1cccnc1N1CCN(c2ccccn2)CC1`, the cytotoxicity at 10 µM was -3.85%.

With `Cc1ccc(-c2ccnc(NCC(O)c3ccc(O)cc3)n2)c(C)n1` (stereo unspecified), the cytotoxicity at 10 µM worked out at 0.781%.

Take `CC(C)c1nccn1C(C)C(=O)N1CCN(S(C)(=O)=O)CC1` (stereo unspecified): the cytotoxicity at 10 µM was -4.32%.

Regarding `Cc1nnc(CN(C)CC2(O)CCCN(CCC3CCCCC3)C2=O)o1` (stereo unspecified), the cytotoxicity at 10 µM worked out at 17.1%.

For `Cc1cnc2c(C(=O)N3CCCC(OCc4ccccn4)C3)cnn2c1` (stereo unspecified), the cytotoxicity at 10 µM is -5.2%.

As to `O=C(C1CC2(CCNCC2)CN1)N1CCN(c2ccccc2)CC1` (stereo unspecified), the cytotoxicity at 10 µM is -8.6%.

As to `COCCCN1CC2(CCCN(c3ncc(Cl)cc3F)C2)CCC1=O` (stereo unspecified), the cytotoxicity at 10 µM was -13.1%.

For `CCCn1cc(S(=O)(=O)N[C@H]2CN(CC(N)=O)C[C@@H]2C2CC2)cn1`, the cytotoxicity at 10 µM was -11.7%.

Take `CC(=O)NCC1CCN(CC2CCOc3ccccc3C2)CC1` (stereo unspecified): the cytotoxicity at 10 µM was 10.3%.

For the molecule `CCC[C@@H]1CN(S(=O)(=O)c2ccc(C)c(F)c2)C[C@H]1N(C)C`, the cytotoxicity at 10 µM came to 26.7%.

Turning to `Cc1cc(C)n(-c2cc(N3CCN(C(=O)C(C)(C)C)CC3)nc(C)n2)n1`, the cytotoxicity at 10 µM is 37.1%.

With `O=C(CN1CCC(c2ccccc2)C1)NCC(F)(F)F` (stereo unspecified), the cytotoxicity at 10 µM is -5.28%.

With `Cc1cc(C)c(CNC(=O)NCc2ccncc2)c(=O)[nH]1`, the cytotoxicity at 10 µM was -5.59%.

For the molecule `CCc1ccc(C(=O)N2CCN(CC(O)c3ccccc3)CC2)o1` (stereo unspecified), the cytotoxicity at 10 µM is -2.54%.

As for `OC(COCc1ccccc1)CN1CCC(c2ccn[nH]2)CC1` (stereo unspecified), the cytotoxicity at 10 µM is -13.6%.

As to `OC(COc1ccc(F)cc1)CN1CCC(c2ccn[nH]2)CC1` (stereo unspecified), the cytotoxicity at 10 µM worked out at 0.923%.

Regarding `CCn1ncc2c1CCCC2NCc1cc(OC)cc(OC)c1` (stereo unspecified), the cytotoxicity at 10 µM stood at 3.24%.

`Cc1cc(C(=O)NS(C)(=O)=O)c(C)n1-c1ccccc1`: the cytotoxicity at 10 µM is -8.81%.

As for `COc1cccc(CNC(=O)CN2CCCC(Cn3cncn3)C2)c1` (stereo unspecified), the cytotoxicity at 10 µM was -18.2%.

On to `Cc1ccc(NC2CCN(C(=O)c3ccc(Cl)cc3F)CC2)nn1`, for which the cytotoxicity at 10 µM was -17.7%.

As for `CCc1cc(C(=O)N2CCC(Nc3ccc(C)nn3)CC2)sc1C`, the cytotoxicity at 10 µM was -1.03%.

For the molecule `CC1(C)CN(C(=O)NCCc2ccn(-c3ccccc3)n2)CCO1`, the cytotoxicity at 10 µM was found to be 2.21%.

On to `O=C(O)c1cc2c(nc1-c1cncnc1)CCN(C1CCOC1)CC2` (stereo unspecified), for which the cytotoxicity at 10 µM is -1.61%.

As for `CN(C)Cc1cc(C2CCCCN2S(=O)(=O)c2cccc(Cl)c2)nn1C` (stereo unspecified), the cytotoxicity at 10 µM was -8.63%.

In the case of `c1cnc(N2CCO[C@H]3CN(Cc4c[nH]cn4)C[C@H]32)cn1`, the cytotoxicity at 10 µM amounted to 9.49%.

As for `O=C(C1CN(c2ncc(F)cn2)CC12CCOCC2)N1CC=CC1` (stereo unspecified), the cytotoxicity at 10 µM came to 9.49%.

As for `Cn1ccnc1CN1C[C@H](N2CCOCC2)[C@@H]2OCCC[C@@H]21`, the cytotoxicity at 10 µM worked out at 7.19%.

With `O=C(c1cc[nH]n1)N1CCC(F)(F)C2(CCN(c3ccccn3)C2)C1` (stereo unspecified), the cytotoxicity at 10 µM was 2.38%.

On to `O=C(Cc1cnccn1)N1C[C@@H]2CC[C@H]1CN(Cc1cscn1)C2`, for which the cytotoxicity at 10 µM is 1.88%.

Source of the values: ChEMBL document CHEMBL4513216, “Probing the Open Global Health Chemical Diversity Library for Multistage-Active Starting Points for Next-Generation Antimalarials” (ACS Infect Dis, 2020).
